# Calls of active or inactive are those of the source. The calls are words filed in the database; no cut-off is given here.
# What was measured:
# [1] = target: T1, 3'-5' exonuclease crn-4 (Caenorhabditis elegans) (UniProt Q10905); test: (§1) Inhibition of GST-tagged Caenorhabditis elegans CRN-4 exonuclease activity expressed in Escherichia coli BL21 (DE3) pLysS preincubated for 10 mins followed by [gamma-32P]ATP labelled 11-nucleotide ssRNA substrate addition for 30 mins by PAGE based autoradiography
# T1 sequence (whole entry): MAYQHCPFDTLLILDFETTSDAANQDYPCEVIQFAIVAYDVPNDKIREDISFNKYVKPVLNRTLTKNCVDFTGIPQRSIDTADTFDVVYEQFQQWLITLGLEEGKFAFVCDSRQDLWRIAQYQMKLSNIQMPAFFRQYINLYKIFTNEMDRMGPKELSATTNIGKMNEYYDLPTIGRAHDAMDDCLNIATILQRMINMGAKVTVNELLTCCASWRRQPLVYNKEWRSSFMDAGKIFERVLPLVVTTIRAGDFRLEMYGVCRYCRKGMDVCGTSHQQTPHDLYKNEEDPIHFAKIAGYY
# Geobacillus phage GBSV1 = test: Inhibition of recombinant GST-fused Geobacillus phage GBSV1-NSN expressed in Escherichia coli BL21 (DE3) at 10 mM using RNA/DNA as substrate after 15 mins by spectrophotometry relative to control
# Mammarenavirus lassaense [2] = test: Inhibition of Lassa virus N-terminal His-tagged NP exonuclease domain (342 to 569 residues) expressed in Escherichia coli Tuner (DE3) using FAM-labeled 20-nucleotide ssRNA preincubated for 10 mins followed by substrate addition measured after 60 mins by PAGE based […]
# Method in brief: (§2)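 Purified NP exonuclease domain (2 μM), alone or with inhibitor, was incubated with 1 μM 5′-FAM-labelled RNA (20-nt ssRNA or stem-loop with 4-nt 3′ overhang). Buffer: 120 mM NaCl, 2 mM MgCl2, 20 mM Tris-HCl pH 7.0, ±10% DMSO, room temperature, 60 min. Products were run on 20% denaturing gels under UV. Cleavage was quantified across inhibitor concentrations to calculate IC50.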
# Mammarenavirus lassaense [3] = test: (§3) Inhibition of Lassa virus N-terminal His-tagged NP exonuclease domain (342 to 569 residues) expressed in Escherichia coli Tuner (DE3) using 3'-overhang 4-nucleotide stem-loop RNA preincubated for 10 mins followed by substrate addition measured after 60 mins by PAGE based […]; method in brief: as §2
# [4] = target: T2, Ribonuclease T (Escherichia coli (strain K12)) (UniProt P30014); test: (§4) Inhibition of N-terminal His-tagged recombinant Escherichia coli K-12 RNase T exonuclease activity expressed in Escherichia coli BL21-CodonPlus(DE3)-RIPL preincubated for 10 mins followed by [gamma-32P]ATP labelled 11-nucleotide ssDNA substrate addition for 40 mins by PAGE based autoradiography
# T2 sequence (whole entry): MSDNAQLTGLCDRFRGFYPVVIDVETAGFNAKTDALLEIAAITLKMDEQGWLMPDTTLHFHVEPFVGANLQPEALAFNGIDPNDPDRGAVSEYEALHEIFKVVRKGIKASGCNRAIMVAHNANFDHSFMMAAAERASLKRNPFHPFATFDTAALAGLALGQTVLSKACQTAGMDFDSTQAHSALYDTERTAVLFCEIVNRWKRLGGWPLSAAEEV
# [5] = as §3; set-up: species or system Mammarenavirus lassaense; method in brief: as §2
# [6] = target: T1, 3'-5' exonuclease crn-4 (Caenorhabditis elegans); test: (§5) Inhibition of 5'-[gamma-32P]ATP-labelled 11-nucleotide ssRNA binding to Caenorhabditis elegans GST-tagged CRN-4 expressed in Escherichia coli BL21 (DE3) pLysS at 1 mM preincubated for 10 mins followed by substrate addition measured after 20 mins by TBE gel electrophoresis mobility shift assay
# Method in brief: (§6)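 Gel-shift assay. Inhibitor was mixed with protein (CRN-4 or RNase T) for 10 min at room temperature, then 20 nM 5′-32P-labelled 11-nt substrate was added (RNA for CRN-4, DNA for RNase T). Buffer: 50 mM Tris-HCl pH 7.0, 120 mM NaCl, 10 mM EGTA, 40 mM EDTA, ±10% DMSO, 20 min at room temperature. Complexes were resolved on 20% TBE gels and read by phosphorimaging.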
# [7] = target: T2, Ribonuclease T (Escherichia coli (strain K12)); test: (§7) Inhibition of 5'-[gamma-32P]ATP-labelled 11-nucleotide ssDNA binding to recombinant Escherichia coli K-12 N-terminal His-tagged RNase T expressed in Escherichia coli BL21-CodonPlus(DE3)-RIPL at 1 mM preincubated for 10 mins followed by substrate addition measured after 20 mins by TBE gel electrophoresis mobility shift assay; method in brief: as §6
# [8] = target: 3'-5' exonuclease crn-4 (Caenorhabditis elegans) (UniProt Q10905); test: as §1; remark: listed apart in the source
# [9] = target: Ribonuclease T (Escherichia coli (strain K12)) (UniProt P30014); test: as §7; method in brief: as §6; remark: listed apart in the source
# [10] = target: Ribonuclease T (Escherichia coli (strain K12)) (UniProt P30014); test: as §4; remark: listed apart in the source
# [11] = target: 3'-5' exonuclease crn-4 (Caenorhabditis elegans) (UniProt Q10905); test: as §5; method in brief: as §6; remark: listed apart in the source
Molecule,INH [1] [mM],inhibition (Geobacillus phage GBSV1) [%],INH (Mammarenavirus lassaense [2]) [mM],INH (Mammarenavirus lassaense [3]) [mM],INH [4] [mM],inhibition (Mammarenavirus lassaense [3]),IC50 [5] [µM],inhibition [6],inhibition [7],INH [8] [mM],inhibition [9],INH [10] [mM],inhibition [11]
O=C(O)CC(O)(CC(=O)O)C(=O)O,> 1,40,1,1,1,,,,,,,,
O=S(=O)(O)c1cc(O)c2c(O)c(/N=N/c3cccc4ccccc34)c(S(=O)(=O)O)cc2c1,0.01,,0.1,0.1,0.1,Dose-dependent effect,66.2,Active,,,,,
O=C(O)c1cc(SSc2ccc([N+](=O)[O-])c(C(=O)O)c2)ccc1[N+](=O)[O-],0.1,,1,1,0.1,,,Active,Active,,,,
O=C(O)c1ccc(Nc2nc(Cl)nc(Cl)n2)cc1-c1c2ccc(=O)cc-2oc2cc(O)ccc12,1,,1,1,1,,,,,,,,
p-Chloromercuribenzenesulfonate,,,1,1,,,,,,0.01,Active,0.01,Active
O=C(O)c1cc2cccc([N+](=O)[O-])c2[nH]1,> 1,,1,1,1,,,,,,,,
O=C(N[C@H](CC1CCCCC1)C(=O)O)OCC1c2ccccc2-c2ccccc21,1,,1,1,1,,,Active,,,,,
O=C(O)C1=CC(=C(c2ccc(O)c(C(=O)O)c2)c2ccc(O)c(C(=O)O)c2)C=CC1=O [AURINTRICARBOXYLIC ACID],0.1,,0.01,0.01,0.01,Dose-dependent effect,6.8,Active,Active,,,,

# Source: ChEMBL document CHEMBL3853325, “Identification of Inhibitors for the DEDDh Family of Exonucleases and a Unique Inhibition Mechanism by Crystal Structure Analysis of CRN-4 Bound with 2-Morpholin-4-ylethanesulfonate (MES)” (J Med Chem, 2016)
